Experimental data as given in ChEMBL document CHEMBL4411266, “Triterpenoid Hydroxamates as HIF Prolyl Hydrolase Inhibitors” (J Nat Prod, 2018).
The source made the active and inactive calls. The rule behind the calls is not given here.

Columns and labels:
[1] = target: T1, Hypoxia-inducible factor prolyl hydroxylase (Homo sapiens, UniProt Q96KS0+Q9NXG6+Q9GZT9+Q9H6Z9); assay: Inhibition of PHD (unknown origin) expressed in mouse NIH/3T3 cells harboring HRE-driven luciferase gene assessed as transactivation of HIF1alpha after 6 hrs by luciferase reporter gene assay; format: cell-based
How it was run: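 NIH-3T3 mouse cells stably carrying an EPO-HRE luciferase reporter (three HRE copies from the erythropoietin promoter) treated with compounds for 6 h. Cells then washed twice in PBS and lysed in Tris-phosphate pH 7.8 buffer with MgCl2, DTT, Triton X-100 and glycerol for 15 min at room temperature. Luciferase measured in the supernatant after centrifugation.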

[2] = target: T1, Hypoxia-inducible factor prolyl hydroxylase; assay: Inhibition of PHD (unknown origin) expressed in mouse NIH/3T3 cells harboring HRE-driven luciferase gene assessed as transactivation of HIF1alpha after 6 hrs by luciferase reporter gene assay relative to deferoxamine; format: cell-based
How it was run: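 Mouse NIH-3T3 cells with a stably transfected EPO-HRE luciferase reporter exposed to compounds for 6 h, then washed, lysed and read for luciferase in the cleared lysate. EC50 and intrinsic relative activity (IRA) were calculated relative to 150 μM deferoxamine as reference.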

[3] = target: T1, Hypoxia-inducible factor prolyl hydroxylase; assay: Inhibition of PHD in HEK293T cells assessed as increase in HIF1alpha expression at 1 to 10 uM after 3 hrs by Western blot analysis; format: cell-based
How it was run: (§1)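 HEK-293T cells treated for 3 h, with DFX (100 μM) as a reference. Cell lysates were made in Tris-HCl pH 7.5/NaCl/glycerol/NP-40 buffer with protease and phosphatase inhibitors. 30 μg protein was run on 10% SDS-PAGE, blotted to PVDF and probed for HIF-1α, PHD1, PHD2 and PHD3. Detection was by HRP secondary and chemiluminescence.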

HEK-293T [4] = assay: Effect on PHD2 expression in HEK293T cells at 1 to 10 uM after 3 hrs by Western blot analysis; format: ADME, cell-based; settings: human; how it was run: as §1
HEK-293T [5] = assay: Effect on PHD1 expression in HEK293T cells at 1 to 10 uM after 3 hrs by Western blot analysis; format: ADME, cell-based; settings: human; how it was run: as §1
HEK-293T [6] = assay: Effect on PHD3 expression in HEK293T cells at 1 to 10 uM after 3 hrs by Western blot analysis; format: ADME, cell-based; settings: human; how it was run: as §1
[7] = target: T1, Hypoxia-inducible factor prolyl hydroxylase; assay: Inhibition of PHD in HEK293T cells assessed as increase in HIF1alpha expression at 10 uM after 15 to 180 mins by Western blot analysis; format: cell-based
How it was run: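 HEK-293T cells were stimulated over a time course and HIF-1α was followed by Western blot. Lysis was in NP-40 buffer with protease and phosphatase inhibitors. 30 μg protein was resolved on 10% SDS-PAGE, transferred to PVDF, and detected by HRP secondary and chemiluminescence.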

[8] = target: T1, Hypoxia-inducible factor prolyl hydroxylase; assay: Inhibition of PHD in HEK293T cells assessed as increase in HIF1alpha expression at 10 uM under hypoxic condition by Western blot analysis; format: cell-based
How it was run: (§2)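 HEK-293T cells were treated under hypoxia (1% O2) or normoxia, with or without compound. HIF-1α and PHD levels were read by Western blot: NP-40 lysis, 30 μg protein on 10% SDS-PAGE, PVDF transfer, HRP secondary and chemiluminescence.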

HEK-293T [9] = assay: Effect on PHD2 expression in HEK293T cells at 10 uM under hypoxic condition by Western blot analysis; format: ADME, cell-based; settings: human; how it was run: as §2
HEK-293T [10] = assay: Effect on PHD2 expression in HEK293T cells at 10 uM under normoxic condition by Western blot analysis; format: ADME, cell-based; settings: human; how it was run: as §2
[11] = target: T1, Hypoxia-inducible factor prolyl hydroxylase; assay: Inhibition of PHD in HEK293T cells assessed as increase in HIF1alpha expression at 10 uM under normoxic condition by Western blot analysis; format: cell-based; how it was run: as §2
[12] = target: T1, Hypoxia-inducible factor prolyl hydroxylase; assay: Inhibition of PHD in HEK293T cells assessed as increase in HIF1alpha expression at 1 to 10 uM after 6 hrs in presence of proteasome inhibitor MG132; format: cell-based
How it was run: (§3)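 HEK-293T cells were treated for 6 h in the presence of the proteasome inhibitor MG132. Hydroxylated HIF-1α and total HIF-1α were determined by immunoblot: 10% SDS-PAGE, PVDF transfer, HRP/chemiluminescence detection.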

[13] = target: T1, Hypoxia-inducible factor prolyl hydroxylase; assay: Inhibition of PHD in HEK293T cells assessed as reduction in HIF1alpha hydroxylation at 1 to 10 uM after 6 hrs in presence of proteasome inhibitor MG132; format: cell-based; how it was run: as §3
[14] = target: T1, Hypoxia-inducible factor prolyl hydroxylase; assay: Reversible inhibition of PHD (unknown origin) expressed in mouse NIH/3T3 cells harboring HRE-driven luciferase gene assessed as transactivation of HIF1alpha at 5 to 25 uM pretreated for 1 hr followed by compound washout and measured after 6 hrs by luciferase reporter gene assay; format: cell-based
How it was run: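 NIH-3T3-EPO-Luc cells stably carry an EPO-promoter 3×HRE-luciferase reporter. Cells were pretreated 1 h, then washed or not with PBS and incubated 6 h in complete medium. Lysis was in Tris-phosphate pH 7.8/MgCl2/DTT/Triton buffer and luciferase was read in the lysate. Data are fold induction over untreated cells, means ± SD, n = 3, one-way ANOVA with Tukey's test.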

[15] = target: T1, Hypoxia-inducible factor prolyl hydroxylase; assay: Inhibition of PHD (unknown origin) expressed in mouse NIH/3T3 cells harboring HRE-driven luciferase gene assessed as transactivation of HIF1alpha at 1 to 25 uM after 6 hrs in presence of 50 uM betulinic acid by luciferase reporter gene assay; format: cell-based
How it was run: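 NIH-3T3-EPO-Luc (3×HRE-luciferase) cells were preincubated 30 min with betulinic acid (50 μM), then treated with compound for 6 h. Cells were washed in PBS and lysed in Tris-phosphate pH 7.8 buffer, and luciferase was measured in the lysate. Data are fold induction over untreated cells, means ± SD, n = 3, one-way ANOVA with Tukey's test.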

T1 sequence (Q96KS0 whole entry, looked up): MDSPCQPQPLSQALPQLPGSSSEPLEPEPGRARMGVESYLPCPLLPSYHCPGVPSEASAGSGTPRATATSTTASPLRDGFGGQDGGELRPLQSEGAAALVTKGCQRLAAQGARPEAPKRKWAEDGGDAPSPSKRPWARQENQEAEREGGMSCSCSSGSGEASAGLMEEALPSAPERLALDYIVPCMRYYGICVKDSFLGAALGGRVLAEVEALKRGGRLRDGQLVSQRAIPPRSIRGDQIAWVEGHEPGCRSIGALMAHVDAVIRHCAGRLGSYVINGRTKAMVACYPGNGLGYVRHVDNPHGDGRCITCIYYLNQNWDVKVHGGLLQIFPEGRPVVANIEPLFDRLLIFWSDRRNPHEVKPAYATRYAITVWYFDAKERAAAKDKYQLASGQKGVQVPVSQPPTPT
T1 sequence (Q9GZT9 whole entry, looked up): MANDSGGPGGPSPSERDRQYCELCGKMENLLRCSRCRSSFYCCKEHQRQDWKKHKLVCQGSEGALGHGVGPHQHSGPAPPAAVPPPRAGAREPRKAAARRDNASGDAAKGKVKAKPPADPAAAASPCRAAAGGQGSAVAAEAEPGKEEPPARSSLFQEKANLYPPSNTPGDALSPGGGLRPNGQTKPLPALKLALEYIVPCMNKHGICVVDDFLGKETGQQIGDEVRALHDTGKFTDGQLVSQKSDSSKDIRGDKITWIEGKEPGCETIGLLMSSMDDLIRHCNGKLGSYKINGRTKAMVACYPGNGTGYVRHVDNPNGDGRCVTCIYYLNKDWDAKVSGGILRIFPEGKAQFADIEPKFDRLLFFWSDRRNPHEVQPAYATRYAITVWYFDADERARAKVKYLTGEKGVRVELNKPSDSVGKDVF
T1 sequence (Q9H6Z9 whole entry, looked up): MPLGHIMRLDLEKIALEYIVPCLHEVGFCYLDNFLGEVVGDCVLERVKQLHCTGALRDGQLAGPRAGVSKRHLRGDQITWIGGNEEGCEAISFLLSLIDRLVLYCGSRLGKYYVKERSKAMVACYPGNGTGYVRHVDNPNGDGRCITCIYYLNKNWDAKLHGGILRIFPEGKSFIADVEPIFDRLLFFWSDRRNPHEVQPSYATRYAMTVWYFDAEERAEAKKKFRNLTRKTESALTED
T1 sequence (Q9NXG6 whole entry, looked up): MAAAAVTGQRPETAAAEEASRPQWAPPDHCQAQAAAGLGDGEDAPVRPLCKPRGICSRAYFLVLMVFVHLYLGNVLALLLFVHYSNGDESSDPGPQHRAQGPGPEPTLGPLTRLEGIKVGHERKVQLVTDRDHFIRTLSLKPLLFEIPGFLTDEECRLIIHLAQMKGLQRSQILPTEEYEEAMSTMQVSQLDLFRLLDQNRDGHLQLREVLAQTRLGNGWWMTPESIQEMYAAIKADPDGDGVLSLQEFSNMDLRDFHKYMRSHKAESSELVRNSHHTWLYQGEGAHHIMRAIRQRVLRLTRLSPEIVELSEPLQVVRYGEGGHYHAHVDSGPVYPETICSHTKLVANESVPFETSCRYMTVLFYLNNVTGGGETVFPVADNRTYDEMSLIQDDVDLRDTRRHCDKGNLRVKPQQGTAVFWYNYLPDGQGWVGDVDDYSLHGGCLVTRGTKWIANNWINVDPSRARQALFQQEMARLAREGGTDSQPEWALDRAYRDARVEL

EC50 [1] | Intrinsic activity [2] | SMILES | other results
5 µM | 0.16 | CC1(C)CCC2(C(=O)NO)CC[C@]3(C)C(=CC[C@@H]4[C@@]5(C)CC=CC(C)(C)[C@@H]5CC[C@]43C)[C@@H]2C1 (single isomer, unassigned) | –
2.4 µM | 0.34 | C=C(C)[C@@H]1CC[C@]2(C(=O)NO)CC[C@]3(C)C(CC[C@@H]4[C@@]5(C)Cc6cn[nH]c6C(C)(C)[C@@H]5CC[C@]43C)[C@H]12 (some centres undefined) | –
> 50 µM | – | CC1(C)CCC2(C(=O)O)CC[C@]3(C)C(=CC(=O)[C@@H]4[C@@]5(C)CC[C@H](O)C(C)(C)[C@@H]5CC[C@]43C)[C@@H]2C1 (single isomer, unassigned) | –
5.8 µM | 2.2 | CC1(C)CC[C@]2(C(=O)NO)CC[C@]3(C)C(=CC[C@@H]4[C@@]5(C)CCC(=O)OC(C)(C)[C@@H]5CC[C@]43C)[C@@H]2C1 | –
6.8 µM | 0.31 | C=C(C)[C@@H]1CC[C@]2(C(=O)NO)CC[C@]3(C)C(CC[C@@H]4[C@@]5(C)CC/C(=N\O)C(C)(C)[C@@H]5CC[C@]43C)[C@@H]12 (some centres undefined) | –
16.4 µM | 0.39 | CC1(C)CCC2(C(=O)NO)CC[C@]3(C)C(=CC[C@@H]4[C@@]5(C)CC[C@H](O)C(C)(C)[C@@H]5CC[C@]43C)[C@@H]2C1 (single isomer, unassigned) | –
7.7 µM | 0.17 | C[C@H]1[C@H](C)CC[C@]2(C(=O)NO)CC[C@]3(C)C(=CC[C@@H]4[C@@]5(C)CC[C@H](O)C(C)(C)[C@@H]5CC[C@]43C)[C@H]12 | –
11.4 µM | 0.15 | CC1(C)CC[C@]2(C(=O)NO)CC[C@]3(C)C(=CC(=O)[C@@H]4[C@@]5(C)CC[C@H](O)C(C)(C)[C@@H]5CC[C@]43C)[C@@H]2C1 | –
8.9 µM | 0.1 | C[C@H]1[C@H](C)CC[C@]2(C(=O)NO)CC[C@]3(C)C(=CC[C@@H]4[C@@]5(C)CC/C(=N\O)C(C)(C)[C@@H]5CC[C@]43C)[C@H]12 | –
> 50 µM | – | CC1(C)[C@@H](O)CC[C@]2(C)[C@H]3C(=O)C=C4[C@@H]5C[C@@](C)(C(=O)O)CC[C@]5(C)CC[C@@]4(C)[C@]3(C)CC[C@@H]12 [ENOXOLONE] | –
> 50 µM | – | CC1(C)[C@@H](O)CC[C@]2(C)[C@H]3C(=O)C=C4[C@@H]5C[C@@](C)(C(=O)NO)CC[C@]5(C)CC[C@@]4(C)[C@]3(C)CC[C@@H]12 | –
2.6 µM | 0.55 | C=C(C)[C@@H]1CC[C@]2(C(=O)NO)CC[C@]3(C)C(CC[C@@H]4[C@@]5(C)Cc6cnoc6C(C)(C)[C@@H]5CC[C@]43C)[C@H]12 (some centres undefined) | –
7.5 µM | 1.19 | C=C(C)[C@@H]1CC[C@]2(C)[C@H](CC=C3[C@@H]4CC(C)(C)CC[C@]4(C(=O)OC)CC[C@]32C)[C@@]1(C)CCC(=O)NO | –
> 50 µM | – | CC1(C)CC[C@]2(C(=O)O)CC[C@]3(C)C(=CC[C@@H]4[C@@]5(C)CC[C@H](O)C(C)(C)[C@@H]5CC[C@]43C)[C@@H]2C1 [OLEANOLIC_ACID] | –
> 50 µM | – | C=C(C)[C@@H]1CC[C@]2(C(=O)O)CC[C@]3(C)C(CC[C@@H]4[C@@]5(C)CC[C@H](OC(=O)CC(C)(C)C(=O)O)C(C)(C)[C@@H]5CC[C@]43C)[C@H]12 (some centres undefined) | –
> 50 µM | – | CC1(C)CC[C@]2(C(=O)O)CC[C@]3(C)C(=CC[C@@H]4[C@@]5(C)C[C@@H](O)[C@H](O)C(C)(C)[C@@H]5CC[C@]43C)[C@@H]2C1 [MASLINIC ACID] | –
3.2 µM | 0.48 | C=C(C)[C@@H]1CC[C@]2(C(=O)NO)CC[C@]3(C)C(CC[C@@H]4[C@@]5(C)CC=CC(C)(C)[C@@H]5CC[C@]43C)[C@H]12 (some centres undefined) | –
3.8 µM | 0.43 | CC1(C)CCC2(C(=O)NO)CC[C@]3(C)C(=CC[C@@H]4[C@@]5(C)CC/C(=N\O)C(C)(C)[C@@H]5CC[C@]43C)[C@@H]2C1 (single isomer, unassigned) | –
> 50 µM | – | C[C@H]1[C@H](C)CC[C@]2(C(=O)O)CC[C@]3(C)C(=CC[C@@H]4[C@@]5(C)CC[C@H](O)C(C)(C)[C@@H]5CC[C@]43C)[C@H]12 [URSOLIC ACID] | –
7.1 µM | 0.1 | CC1(C)CC[C@]2(C(=O)NO)CC[C@]3(C)C(=CC[C@@H]4[C@@]5(C)C[C@@H](O)[C@H](O)C(C)(C)[C@@H]5CC[C@]43C)[C@@H]2C1 | –

SMILES | EC50 [1] | Intrinsic activity [2] | other results
C=C(C)[C@@H]1CC[C@]2(C(=O)NO)CC[C@]3(C)C(CC[C@@H]4[C@@]5(C)CC[C@H](O)C(C)(C)[C@@H]5CC[C@]43C)[C@@H]12 (some centres undefined) | 4.8 µM | 0.36 | inhibition [3]: Active; Activity (HEK-293T [4]): Non-Toxic; Activity (HEK-293T [5]): Non-Toxic; Activity (HEK-293T [6]): Non-Toxic; inhibition [7]: Active; inhibition [8]: Active; Activity (HEK-293T [9]): Non-Toxic; Activity (HEK-293T [10]): Non-Toxic; inhibition [11]: Active; inhibition [12]: Active; inhibition [13]: Active; inhibition [14]: Active; inhibition [15]: inactive
C=C(C)[C@@H]1CC[C@]2(C(=O)O)CC[C@]3(C)[C@H](CC[C@@H]4[C@@]5(C)CC[C@H](O)C(C)(C)[C@@H]5CC[C@]43C)[C@@H]12 [BETULINIC ACID] | > 50 µM | – | –
